The source made the active and inactive calls. No cut-off for these calls is given here.
Target: T1, Aldehyde dehydrogenase, mitochondrial (Homo sapiens, UniProt P05091)
T1 sequence (P05091 whole entry): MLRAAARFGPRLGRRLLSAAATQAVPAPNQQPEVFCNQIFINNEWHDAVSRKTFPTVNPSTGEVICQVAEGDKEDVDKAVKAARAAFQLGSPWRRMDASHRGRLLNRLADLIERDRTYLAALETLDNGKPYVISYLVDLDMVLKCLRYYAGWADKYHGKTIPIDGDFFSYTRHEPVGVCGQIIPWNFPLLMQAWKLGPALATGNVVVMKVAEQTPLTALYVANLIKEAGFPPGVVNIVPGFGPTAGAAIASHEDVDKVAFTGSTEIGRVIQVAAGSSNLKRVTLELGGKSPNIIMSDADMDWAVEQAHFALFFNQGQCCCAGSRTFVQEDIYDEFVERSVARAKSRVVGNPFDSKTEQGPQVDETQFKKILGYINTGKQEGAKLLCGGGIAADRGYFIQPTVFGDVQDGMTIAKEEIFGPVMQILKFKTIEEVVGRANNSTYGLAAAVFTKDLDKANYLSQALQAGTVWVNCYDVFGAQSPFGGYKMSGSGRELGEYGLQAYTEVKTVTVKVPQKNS
Experiment: Allosteric activation of recombinant human full-length ALDH2 (18 to 517 residues) expressed in Escherichia coli using acetaldehyde as substrate measured after 3 hrs in presence of NAD+ by […]
Settings: not given
How it was run: (§1)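 Read-out is absorbance at 450 nm, taken at room temperature. Starting concentrations are 5 mg/ml ALDH2, 25 mM acetaldehyde and 1 mM NAD+. Activity is the change in absorbance per minute (SlopeOD450). Maximum fold activation is calculated from ALDH2 activity with compound and corrected by the activity of the Alda-1 reference.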

| SMILES | EC50 |
| --- | --- |
| COc1ccc(CNc2ccc(N3CCOCC3)c(C(=O)NCC3CC3)c2)cc1F | 17.9 µM |
| O=C(NCc1ccc2c(c1)OCO2)c1c(Cl)cccc1Cl | 4.3 µM |

Target: T2, Aldehyde dehydrogenase, mitochondrial (Homo sapiens) (UniProt P05091)
T2 sequence (whole entry): T1 sequence (P05091 whole entry)
Experiment: Allosteric activation of recombinant human full-length ALDH2 (18 to 517 residues) expressed in Escherichia coli at 100 uM using acetaldehyde as substrate measured after 3 hrs in presence of NAD+ by […] relative to Alda-1
Settings: not given
How it was run: as §1

| SMILES | fold change (FC) |
| --- | --- |
| COc1ccc(C(=O)Nc2ccc(N3CCOCC3)c(C(=O)NCC3CC3)c2)cc1F | inactive |
| COc1ccc(CN(C(C)=O)c2ccc(N3CCOCC3)c(C(=O)NCC(C)(C)O)c2)cc1F | inactive |
| Clc1ccc(NCc2ccc3c(c2)OCO3)cc1Cl | inactive |
| COc1ccc(CNc2ccc(N3CCC(F)(F)CC3)c(C(=O)NCC3CC3)c2)cc1F | 12% |
| COc1ccc(CNc2ccc(N3CCC(F)CC3)c(C(=O)NCC3CC3)c2)cc1F | inactive |
| Fc1ccc(NCc2ccc3c(c2)OCO3)cc1 | inactive |
| O=C(O)c1cc(NCc2ccc3c(c2)OCO3)ccc1N1CCOCC1 | 23% |
| Clc1cc(NCc2ccc3c(c2)OCO3)ccc1N1CCOCC1 | inactive |
| O=C(CCC(=O)OCC(=O)c1ccccc1Cl)Nc1ccc(Cl)cc1 | 6% |
| COc1ccc(CNc2ccc(-c3ccccc3)c(C(=O)NCC3CC3)c2)cc1F | 3% |
| COc1ccc(CN(C)c2ccc(N3CCOCC3)c(C(=O)NCC3CC3)c2)cc1F | inactive |
| COc1ccc(CNc2ccc(N3CCCCC3)c(C(=O)NCC3CC3)c2)cc1F | inactive |
| O=C(O)c1cc(NCc2ccc(Cl)c(Cl)c2)ccc1N1CCOCC1 | 9% |
| COc1ccc(CN(C(C)=O)c2ccc(N3CCOCC3)c(C(=O)NCC3(O)CC3)c2)cc1F | inactive |
| O=C(O)c1cc(NCc2ccc3c(c2)OCO3)ccc1Cl | inactive |

Same assay, conditions: filed as activator

| SMILES | fold change (FC) |
| --- | --- |
| CCNC(=O)c1cc(NCc2ccc(OC)c(F)c2)ccc1N1CCOCC1 | 63% |
| COc1ccc(CNc2cccc(C(=O)NCC3CC3)c2)cc1F | 56% |
| CNC(=O)c1cc(NCc2ccc(OC)c(F)c2)ccc1N1CCOCC1 | 52% |
| CCOC(=O)c1cc(NCc2ccc3c(c2)OCO3)ccc1N1CCOCC1 | 64% |
| COc1ccc(CNc2ccc(N3CCOCC3)c(C(=O)NCC3CC3)c2)cc1F | 104% |
| COc1ccc(CNc2ccc(C3CCOCC3)c(C(=O)NCC3CC3)c2)cc1F | 53% |
| COc1ccc(CNc2ccc(N3CCOCC3)c(C(=O)NC3CC3)c2)cc1F | 94% |
| COc1ccc(CNc2ccc(N3CCOCC3)c(C(=O)NCC(C)(C)F)c2)cc1F | 101% |
| COc1ccc(CNc2ccc(N3CCOCC3)c(C(=O)NCC(C)(C)O)c2)cc1F | 120% |
| COc1ccc(CNc2ccc(N3CCOCC3)c(C(=O)NCC(C)C)c2)cc1F | 92% |
| COc1ccc(CNc2ccc(N3CCOCC3)c(C(=O)N3CCCCC3)c2)cc1F | 66% |
| COc1ccc(CNc2ccc(N3CCOCC3)c(C(=O)NCC3(O)CC3)c2)cc1F | 97% |
| COc1ccc(CNc2ccc(N3CCOCC3)c(C(=O)NCC3CCCCC3)c2)cc1F | 80% |
| COc1ccc(CNc2ccc(N3CCOCC3)c(C(=O)NCC(C)(C)C)c2)cc1F | 59% |
| CCCNC(=O)c1cc(NCc2ccc(OC)c(F)c2)ccc1N1CCOCC1 | 97% |
| COc1ccc(CNc2ccc(N3CCOCC3)c(C(=O)NCC3CCCC3)c2)cc1F | 51% |
| COc1ccc(CNc2ccc(N3CCC(O)CC3)c(C(=O)NCC3CC3)c2)cc1F | 80% |
| COc1ccc(CNc2ccc(N3CCOCC3)c(C(=O)NCC3CCC3)c2)cc1F | 41% |

System: Rattus norvegicus
Experiment: Protection against middle cerebral artery occlusion-induced Sprague-Dawley rat model of ischemic stroke-like event assessed as reduction in brain infarct size at 64 ug, icv pretreated for 5 mins followed by MCAO surgery for 2 hrs and subsequent reperfusion for 24 hrs by TCC staining based assay relative to control
Assay type: functional
Parameters: scale not given: the % may be the effect or the level left
Settings: dose 64 µg; time 26.0833 hrs; 26.08 h

| SMILES | Activity |
| --- | --- |
| COc1ccc(CNc2ccc(N3CCOCC3)c(C(=O)NCC3CC3)c2)cc1F | 70% |

System: Rattus norvegicus
Experiment: Protection against middle cerebral artery occlusion-induced Sprague-Dawley rat model of ischemic stroke-like event assessed as reduction in brain infarct size at 50 ug, icv pretreated for 5 mins followed by MCAO surgery for 2 hrs and subsequent reperfusion for 24 hrs by TCC staining based assay
Assay type: functional, organism-based
Settings: dose 50.0 µg, time 26.08333 hrs

| SMILES | Activity |
| --- | --- |
| O=C(NCc1ccc2c(c1)OCO2)c1c(Cl)cccc1Cl | Active |
